Source: ChEMBL document CHEMBL1140127, “Enantiomeric propanolamines as selective N-methyl-D-aspartate 2B receptor antagonists” (J Med Chem, 2008)

molecular target: T1, Adrenergic receptor alpha-1 (Rattus norvegicus, UniProt P15823+P23944+P43140); experiment: Displacement of [3H]prazosin from alpha1 adrenergic receptor in rat brain; format: tissue-based
T1 sequence (P15823 whole entry): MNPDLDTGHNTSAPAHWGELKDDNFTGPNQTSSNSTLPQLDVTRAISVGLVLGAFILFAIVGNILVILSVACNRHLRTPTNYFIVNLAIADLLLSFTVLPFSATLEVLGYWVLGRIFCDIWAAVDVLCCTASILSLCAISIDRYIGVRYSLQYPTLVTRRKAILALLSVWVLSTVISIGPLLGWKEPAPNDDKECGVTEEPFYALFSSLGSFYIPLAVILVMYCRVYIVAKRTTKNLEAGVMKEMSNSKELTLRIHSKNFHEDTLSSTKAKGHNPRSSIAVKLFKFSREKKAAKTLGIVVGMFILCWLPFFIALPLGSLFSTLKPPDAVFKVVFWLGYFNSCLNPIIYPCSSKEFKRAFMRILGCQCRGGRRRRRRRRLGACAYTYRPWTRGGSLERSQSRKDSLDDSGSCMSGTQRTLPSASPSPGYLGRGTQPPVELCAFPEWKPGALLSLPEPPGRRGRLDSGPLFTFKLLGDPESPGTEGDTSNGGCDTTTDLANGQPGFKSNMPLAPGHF
T1 sequence (P23944 whole entry): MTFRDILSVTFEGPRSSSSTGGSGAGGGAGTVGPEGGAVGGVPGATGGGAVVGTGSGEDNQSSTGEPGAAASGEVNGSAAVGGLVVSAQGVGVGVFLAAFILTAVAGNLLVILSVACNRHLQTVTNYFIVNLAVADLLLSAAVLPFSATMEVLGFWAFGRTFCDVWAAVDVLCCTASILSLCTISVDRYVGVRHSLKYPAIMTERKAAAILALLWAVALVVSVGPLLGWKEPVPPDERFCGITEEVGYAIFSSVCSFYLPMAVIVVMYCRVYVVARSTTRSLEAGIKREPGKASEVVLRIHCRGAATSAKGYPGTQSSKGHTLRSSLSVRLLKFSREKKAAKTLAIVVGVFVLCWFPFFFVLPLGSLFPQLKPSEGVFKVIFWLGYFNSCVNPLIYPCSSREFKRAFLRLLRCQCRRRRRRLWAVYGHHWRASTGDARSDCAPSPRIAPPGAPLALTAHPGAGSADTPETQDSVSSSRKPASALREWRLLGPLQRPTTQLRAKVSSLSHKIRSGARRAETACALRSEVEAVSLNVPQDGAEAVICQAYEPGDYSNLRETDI
T1 sequence (P43140 whole entry): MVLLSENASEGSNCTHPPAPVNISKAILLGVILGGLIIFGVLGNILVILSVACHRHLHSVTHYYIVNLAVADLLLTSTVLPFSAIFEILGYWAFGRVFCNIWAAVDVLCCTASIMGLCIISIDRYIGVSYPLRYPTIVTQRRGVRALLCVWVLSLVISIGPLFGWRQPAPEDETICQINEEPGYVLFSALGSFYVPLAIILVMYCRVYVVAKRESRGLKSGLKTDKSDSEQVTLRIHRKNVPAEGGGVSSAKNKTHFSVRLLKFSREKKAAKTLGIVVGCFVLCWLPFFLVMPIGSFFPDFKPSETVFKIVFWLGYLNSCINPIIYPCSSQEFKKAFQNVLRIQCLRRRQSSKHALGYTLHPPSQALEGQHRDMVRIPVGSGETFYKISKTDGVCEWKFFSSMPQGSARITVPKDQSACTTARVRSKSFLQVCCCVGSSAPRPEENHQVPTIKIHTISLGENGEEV
In short: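 Rat brain membranes; displacement of [3H]-prazosin at 4–6 concentrations, each point in duplicate. IC50 from displacement curves fitted by nonlinear least-squares regression.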

Structure (SMILES) | IC50 [µM]
CS(=O)(=O)Nc1ccc(OC[C@@H](O)CNCCc2ccc(Cl)cc2)cc1 | 9.5
CS(=O)(=O)Nc1ccc(OC[C@@H](O)CN(CCc2ccc(Cl)c(Cl)c2)Cc2ccccc2O)cc1 | > 10
CN(CCc1ccc(Cl)c(Cl)c1)C[C@H](O)COc1ccc(NS(C)(=O)=O)cc1 | 1.4
CS(=O)(=O)Nc1ccc(OC[C@@H](O)CN(CCc2ccc(Cl)c(Cl)c2)Cc2ccc(F)c(F)c2F)cc1 | > 10
CS(=O)(=O)Nc1ccc(OC[C@@H](O)CN(CCc2ccc(Cl)c(Cl)c2)Cc2ccccc2F)cc1 | > 10

molecular target: Glutamate NMDA receptor; Grin1/Grin2b (Rattus norvegicus, UniProt P35439+Q00960); experiment: Inhibition of rat recombinant NR1/NR2B receptor expressed in Xenopus oocytes assessed as inhibition of glutamate and glycine-induced evoked current by two electrode voltage clamp method; format: cell-based, Oocyte
Sequence (Q00960 whole entry, other chains not shown): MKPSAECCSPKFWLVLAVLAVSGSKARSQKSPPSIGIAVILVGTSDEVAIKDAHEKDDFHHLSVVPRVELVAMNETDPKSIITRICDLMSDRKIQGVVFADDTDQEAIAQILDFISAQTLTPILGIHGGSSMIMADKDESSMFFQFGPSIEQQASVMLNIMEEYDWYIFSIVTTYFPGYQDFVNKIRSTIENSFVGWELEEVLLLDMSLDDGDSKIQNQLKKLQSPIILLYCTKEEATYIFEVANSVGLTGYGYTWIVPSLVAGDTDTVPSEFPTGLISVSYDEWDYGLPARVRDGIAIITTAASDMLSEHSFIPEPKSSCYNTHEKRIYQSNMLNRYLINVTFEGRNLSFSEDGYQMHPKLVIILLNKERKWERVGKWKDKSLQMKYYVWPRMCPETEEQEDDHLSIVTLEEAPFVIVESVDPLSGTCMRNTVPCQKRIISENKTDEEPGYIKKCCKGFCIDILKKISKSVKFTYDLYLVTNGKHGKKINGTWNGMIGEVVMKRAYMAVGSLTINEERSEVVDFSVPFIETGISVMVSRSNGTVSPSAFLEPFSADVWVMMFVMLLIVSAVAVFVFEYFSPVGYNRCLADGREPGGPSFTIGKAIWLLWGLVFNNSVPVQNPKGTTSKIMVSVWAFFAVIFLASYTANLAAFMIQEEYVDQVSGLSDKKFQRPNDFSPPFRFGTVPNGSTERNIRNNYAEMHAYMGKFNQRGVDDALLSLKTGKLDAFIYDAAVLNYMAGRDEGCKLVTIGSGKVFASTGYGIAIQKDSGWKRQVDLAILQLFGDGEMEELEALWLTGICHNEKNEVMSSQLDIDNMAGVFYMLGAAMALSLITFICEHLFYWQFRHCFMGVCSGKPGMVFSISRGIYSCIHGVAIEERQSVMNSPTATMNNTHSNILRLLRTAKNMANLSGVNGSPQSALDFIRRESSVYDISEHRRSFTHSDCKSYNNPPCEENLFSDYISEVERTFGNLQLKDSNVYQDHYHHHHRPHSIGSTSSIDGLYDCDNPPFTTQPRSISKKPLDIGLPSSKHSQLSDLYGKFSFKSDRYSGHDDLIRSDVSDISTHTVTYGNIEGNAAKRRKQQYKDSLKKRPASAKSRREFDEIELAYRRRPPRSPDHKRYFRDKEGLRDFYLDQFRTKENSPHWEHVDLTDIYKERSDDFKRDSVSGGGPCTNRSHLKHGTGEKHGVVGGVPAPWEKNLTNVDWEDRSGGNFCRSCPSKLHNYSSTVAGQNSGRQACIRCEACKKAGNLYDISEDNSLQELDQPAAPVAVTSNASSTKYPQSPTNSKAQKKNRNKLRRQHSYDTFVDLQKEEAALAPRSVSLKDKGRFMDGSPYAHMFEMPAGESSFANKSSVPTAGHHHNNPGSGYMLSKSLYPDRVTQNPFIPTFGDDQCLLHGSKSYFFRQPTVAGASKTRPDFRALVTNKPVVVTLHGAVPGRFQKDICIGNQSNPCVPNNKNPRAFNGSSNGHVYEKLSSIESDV

Structure (SMILES) | IC50 [nM]
CS(=O)(=O)Nc1ccc(OC[C@@H](O)CN(CCc2ccc(Cl)c(Cl)c2)Cc2ccccc2Br)cc1 | 38
O=S(=O)(Nc1ccc(OC[C@@H](O)CNCCc2ccc(Cl)c(Cl)c2)cc1)c1ccccc1 | 1450
CS(=O)(=O)Nc1ccc(OC[C@@H](O)CN(CCc2ccc(Cl)c(Cl)c2)Cc2nccs2)cc1 | 3580
Cc1ccc(CN(CCc2ccc(Cl)c(Cl)c2)C[C@H](O)COc2ccc(NS(C)(=O)=O)cc2)cc1 | 5410
CS(=O)(=O)Nc1ccc(OC[C@@H](O)CN(CCc2ccc(Cl)c(Cl)c2)CCc2ccccc2O)cc1 | 755
CS(=O)(=O)Nc1ccc(OC[C@@H](O)CNCCc2ccc(O)c(O)c2)cc1 | > 100000
CS(=O)(=O)Nc1ccc(OC[C@@H](O)CNCCc2ccc3c(c2)OCO3)cc1 | 951
Cc1ccccc1CN(CCc1ccc(Cl)c(Cl)c1)C[C@H](O)COc1ccc(NS(C)(=O)=O)cc1 | 5700
CS(=O)(=O)Nc1ccc(OC[C@@H](O)CN(CCc2ccc(Cl)c(Cl)c2)Cc2ccccc2C(F)(F)F)cc1 | 3720
CS(=O)(=O)Nc1ccc(OC[C@@H](O)CN(CCc2ccc(Cl)c(Cl)c2)Cc2ccccc2[N+](=O)[O-])cc1 | 589
CS(=O)(=O)Nc1ccc(OC[C@@H](O)CNCCc2ccc(Cl)cc2Cl)cc1 | 2320
CS(=O)(=O)Nc1cccc(OC[C@@H](O)CNCCc2ccc(Cl)c(Cl)c2)c1 | 530
COc1cccc(OC)c1CN(CCc1ccc(Cl)c(Cl)c1)C[C@H](O)COc1ccc(NS(C)(=O)=O)cc1 | 11900
CS(=O)(=O)Nc1ccc(OC[C@@H](O)CNCCc2ccc(Cl)cc2)cc1 | 101
Cc1cc(OC[C@@H](O)CNCCc2ccc(Cl)c(Cl)c2)ccc1NS(C)(=O)=O | 687
CCCN(CCc1ccc(Cl)c(Cl)c1)C[C@H](O)COc1ccc(NS(C)(=O)=O)cc1 | 635
C[C@H](NC[C@H](O)COc1ccc(NS(C)(=O)=O)cc1)c1cccc2ccccc12 | 5070
CCCCCN(CCc1ccc(Cl)c(Cl)c1)C[C@H](O)COc1ccc(NS(C)(=O)=O)cc1 | 659
COc1cccc(CN(CCc2ccc(Cl)c(Cl)c2)C[C@H](O)COc2ccc(NS(C)(=O)=O)cc2)c1OC | 2790
CS(=O)(=O)Nc1ccc(OC[C@H](O)CN(CCc2ccc(Cl)c(Cl)c2)Cc2cccc(O)c2)cc1 | 409
CCCS(=O)(=O)Nc1ccc(OC[C@@H](O)CNCCc2ccc(Cl)c(Cl)c2)cc1 | 6100
CS(=O)(=O)Nc1ccc(OC[C@@H](O)CNCCc2ccc(Cl)c(Cl)c2)cc1F | 427
CS(=O)(=O)Nc1ccc(OC[C@@H](O)CN(CCc2ccc(Cl)c(Cl)c2)Cc2ccc(O)cc2O)cc1 | 146

Structure (SMILES) | IC50 [nM]
CS(=O)(=O)Nc1ccc(OC[C@@H](O)CN(CCc2ccc(Cl)c(Cl)c2)Cc2ccccc2)cc1 | 177
CS(=O)(=O)Nc1ccc(OC[C@@H](O)CN(CCc2ccc(Cl)c(Cl)c2)Cc2c(F)c(F)c(F)c(F)c2F)cc1 | 524
CS(=O)(=O)Nc1ccc(OC[C@H](O)CNCCc2ccc(Cl)c(Cl)c2)cc1 | 188
COc1ccccc1CN(CCc1ccc(Cl)c(Cl)c1)C[C@H](O)COc1ccc(NS(C)(=O)=O)cc1 | 3860
CS(=O)(=O)Nc1ccc(OC[C@@H](O)CNCCc2cccc(O)c2)cc1 | 4430
CS(=O)(=O)Nc1ccc(OC[C@@H](O)CNCCc2ccccc2Cl)cc1 | 429
CCCCN(CCc1ccc(Cl)c(Cl)c1)C[C@@H](O)COc1ccc(NS(C)(=O)=O)cc1 | 1280
CS(=O)(=O)Nc1ccc(OC[C@@H](O)CNCCc2ccccc2F)cc1 | 573
CS(=O)(=O)Nc1ccc(OC[C@@H](O)CN(CCc2ccc(Cl)c(Cl)c2)Cc2ccc(F)cc2)cc1 | 275
CS(=O)(=O)Nc1ccc(OC[C@@H](O)CNCCc2ccc(F)c(Cl)c2)cc1 | 397
CS(=O)(=O)Nc1ccc(OC[C@@H](O)CN(CCc2ccccc2)CCc2ccc(Cl)c(Cl)c2)cc1 | 3510
CS(=O)(=O)Nc1ccc(OC[C@H](O)CN(CCO)CCc2ccc(Cl)c(Cl)c2)cc1 | 173
CS(=O)(=O)Nc1ccc(OC[C@@H](O)CN(CCc2ccc(Cl)c(Cl)c2)Cc2cccnc2)cc1 | 278
CS(=O)(=O)Nc1ccc(OC[C@@H](O)CN(CCc2ccc(Cl)c(Cl)c2)Cc2ccccc2O)cc1 | 662
CS(=O)(=O)Nc1ccc(OC[C@@H](O)CN(CCc2ccc(Cl)c(Cl)c2)Cc2cccc3c2OCO3)cc1 | 5010
CN(CCc1ccc(Cl)c(Cl)c1)C[C@H](O)COc1ccc(NS(C)(=O)=O)cc1 | 130
CS(=O)(=O)Nc1ccc(OC[C@@H](O)CN(CCc2ccc(Cl)c(Cl)c2)Cc2cccc(O)c2O)cc1 | 1820
CS(=O)(=O)Nc1ccc(OC[C@@H](O)CN(CCc2ccc(Cl)c(Cl)c2)Cc2ccc(F)c(F)c2F)cc1 | 51
CN(c1ccc(OC[C@@H](O)CNCCc2ccc(Cl)c(Cl)c2)cc1)S(C)(=O)=O | 9910
CS(=O)(=O)Nc1ccc(OC[C@@H](O)CN(CCc2ccc(Cl)c(Cl)c2)Cc2ccccc2Cl)cc1 | 479
O=C(Nc1ccc(OC[C@@H](O)CNCCc2ccc(Cl)c(Cl)c2)cc1)C(Cl)Cl | 12800
CS(=O)(=O)Nc1ccc(OC[C@@H](O)CN(CCc2ccc(Cl)c(Cl)c2)CC2CCCCC2)cc1 | 9840
CCCCS(=O)(=O)Nc1ccc(OC[C@@H](O)CNCCc2ccc(Cl)c(Cl)c2)cc1 | 6790

Structure (SMILES) | IC50 [nM]
CS(=O)(=O)Nc1ccc(OC[C@@H](O)CNCCc2ccccc2O)cc1 | 2000
CS(=O)(=O)Nc1ccc(OC[C@@H](O)CNCCc2ccc(F)cc2)cc1 | 748
CC(=O)Nc1ccc(OC[C@@H](O)CNCCc2ccc(Cl)c(Cl)c2)cc1 | 4370
O=C(Nc1ccc(OC[C@@H](O)CNCCc2ccc(Cl)c(Cl)c2)cc1)C(Cl)(Cl)Cl | 10600
CS(=O)(=O)Nc1ccc(OC[C@H](O)CN(CCc2ccc(Cl)c(Cl)c2)Cc2ccccc2O)cc1 | 433
CS(=O)(=O)Nc1ccc(OC[C@@H](O)CNCCc2cc(O)cc(O)c2)cc1 | > 100000
CS(=O)(=O)Nc1ccc(OC[C@@H](O)CN(CCc2ccc(Cl)c(Cl)c2)Cc2c(F)cccc2F)cc1 | 281
CCS(=O)(=O)Nc1ccc(OC[C@@H](O)CNCCc2ccc(Cl)c(Cl)c2)cc1 | 587
CS(=O)(=O)Nc1ccc(OC[C@@H](O)CN(CCc2ccc(Cl)c(Cl)c2)Cc2cccc(F)c2)cc1 | 249
CC(=O)Oc1ccccc1CN(CCc1ccc(Cl)c(Cl)c1)C[C@H](O)COc1ccc(NS(C)(=O)=O)cc1 | 500
CS(=O)(=O)Nc1ccc(OC[C@@H](O)CNCCc2ccc(Cl)c(Cl)c2)c(F)c1 | 72
CS(=O)(=O)Nc1ccc(OC[C@@H](O)CNCCc2ccc(O)cc2)cc1 | 7240
CS(=O)(=O)Nc1ccc(OC[C@@H](O)CN(CCc2ccc(Cl)c(Cl)c2)Cc2ccccc2F)cc1 | 80
CN(CCc1ccc(Cl)c(Cl)c1)C[C@@H](O)COc1ccc(NS(C)(=O)=O)cc1 | 253
CS(=O)(=O)Nc1ccc(OC[C@@H](O)CNCCc2cccc(F)c2)cc1 | 853
CS(=O)(=O)Nc1ccc(OC[C@@H](O)CNCCc2ccc([N+](=O)[O-])cc2)cc1 | 1140
O=[N+]([O-])c1ccc(OC[C@@H](O)CNCCc2ccc(Cl)c(Cl)c2)cc1 | 9380
CS(=O)(=O)Nc1ccc(OC[C@@H](O)CN(CCc2ccc(Cl)c(Cl)c2)Cc2ccc(O)cc2)cc1 | 113
CS(=O)(=O)Nc1ccccc1OC[C@@H](O)CNCCc1ccc(Cl)c(Cl)c1 | 12000
CS(=O)(=O)Nc1ccc(OC[C@@H](O)CNCCc2cccc(Cl)c2)cc1 | 628
CC(C)N(CCc1ccc(Cl)c(Cl)c1)C[C@H](O)COc1ccc(NS(C)(=O)=O)cc1 | 603
